The target of series [1] is T1, Proteasome Macropain subunit MB1 (Homo sapiens, UniProt P28074).
T1 sequence (P28074 whole entry): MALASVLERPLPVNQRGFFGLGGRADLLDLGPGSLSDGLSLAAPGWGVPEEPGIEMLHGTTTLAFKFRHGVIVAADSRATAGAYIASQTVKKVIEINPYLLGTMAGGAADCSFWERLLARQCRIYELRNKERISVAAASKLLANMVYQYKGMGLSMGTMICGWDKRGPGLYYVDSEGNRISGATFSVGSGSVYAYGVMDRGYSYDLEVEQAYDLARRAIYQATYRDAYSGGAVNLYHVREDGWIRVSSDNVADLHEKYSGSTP
Nature of the series: Inhibition of chymotrypsin-like activity of human 20S proteasome pretreated for 15 mins followed by Suc-Leu-Leu-Val-Tyr-AMC substrate addition by fluorescence assay. An outline of the steps:
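Purified human proteasome (25 μg/mL) in 100 mM Tris-HCl pH 8.0 preincubated with compound 15 min, then Suc-Leu-Leu-Val-Tyr-AMC (50 μM) added; 50 μL reaction. AMC release followed as fluorescence increase at ex 355/em 460 nm. IC50 from sigmoidal variable-slope fit.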

Series [2] deals with T2, Proteasome subunit beta type-5 (Mus musculus) (UniProt O55234).
T2 sequence (whole entry): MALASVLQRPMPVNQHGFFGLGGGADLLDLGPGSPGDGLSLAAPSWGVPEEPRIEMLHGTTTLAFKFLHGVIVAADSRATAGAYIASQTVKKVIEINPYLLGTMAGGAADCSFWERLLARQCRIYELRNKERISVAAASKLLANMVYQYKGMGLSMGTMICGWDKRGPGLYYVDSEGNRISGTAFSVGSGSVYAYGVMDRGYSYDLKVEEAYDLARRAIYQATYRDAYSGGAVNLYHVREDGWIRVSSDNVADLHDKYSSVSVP
Nature of the series: Inhibition of chymotrypsin-like activity of 20S proteasome in mouse blood at 2.5 uM pretreated for 40 mins followed by Suc-Leu-Leu-Val-Tyr-AMC substrate addition by fluorescence assay relative to control. An outline of the steps: (§1)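 Normal mouse whole blood incubated with compound (1:50 volume ratio) 40 min, then pelleted. Cells lysed in 5 mM EDTA pH 8.0 at 4 °C 60 min, lysate protein by Bradford. 100 μg protein assayed in 20 mM HEPES pH 8.0, 0.5 mM EDTA, 0.05% SDS, 1% DMSO with 50 μM […]; fluorescence ex 355/em 460 nm.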

Series [3] is described as follows: Half-life in mouse plasma at 2 uM by LC-MS/MS analysis. The format is ADME, cell-free. The method in brief: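 Mouse plasma on sodium heparin. 10 mM DMSO stocks diluted to 0.02 mM in 0.05 M sodium phosphate with 0.5% BSA, then spiked into pre-warmed plasma to 2 µM final, duplicates (n=2), 37 °C water bath. Each time point quenched with acetonitrile; sonicated, shaken, centrifuged, supernatant diluted 1:1 in water, LC-MS/MS.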

Series [4] relates to MM1.S. Nature of the series: Cytotoxicity against human MM1S cells measured after 72 hrs by MTS assay. The format is functional, cell-based. An outline of the steps:
(§2)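 MM-1S seeded at 2 × 10⁴/well or RPMI 8226 at 0.5 × 10⁴/well, 100 μL, exposed to compound 72 h. MTS added (0.5 mg/mL final) for 2–4 h, absorbance read at 490 nm with 690 nm background subtraction. Inhibition = (A_control − A_sample)/A_control; IC50 from sigmoidal variable-slope nonlinear fit.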

The test system of series [5] is RPMI-8226. In words: Cytotoxicity against human RPMI8226 cells measured after 72 hrs by MTS assay. The format is functional, cell-based. The conditions noted are these: RPMI-8226, 72 h. The method in brief:
as §2

Series [6] deals with Mus musculus. Nature of the series: In vivo inhibition of chymotrypsin-like activity of 20S proteasome in blood cell of BALB/c mouse at 5 mg/kg, iv after 2 hrs using Suc-Leu-Leu-Val-Tyr-AMC substrate measured by fluorescence assay. The format is functional. An outline of the steps: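 BALB/c mice 6-8 weeks, 3 per group, single i.v. dose; positive control 5 mg/kg. Tail-vein blood taken at 1, 2 and 24 h into K2-EDTA tubes. Blood PBS-washed, cells lysed in 5 mM EDTA pH 8.0 for 60 min at 4 °C, clarified lysate assayed for chymotrypsin-like activity as in the in vitro assay.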

The target of series [7] is T2, Proteasome subunit beta type-5 (Mus musculus). Nature of the series: Inhibition of chymotrypsin-like activity of 20S proteasome in mouse blood at 0.5 uM pretreated for 40 mins followed by Suc-Leu-Leu-Val-Tyr-AMC substrate addition by fluorescence assay. The method in brief:
as §1

The source made the active and inactive calls. The rule behind the calls is not given here.

Turning to `CC(C)(C)CNC(=O)C[C@H](NC(=O)N1CCC(NC(=O)c2cnccn2)CC1)C(=O)N[C@@H](Cc1ccccc1)C(=O)NCc1ccccc1Cl`, the IC50 in series [1] was found to be 41 nM.
As to `CC(C)(C)CNC(=O)C[C@H](NC(=O)N1CCC(NC(=O)c2ccc(F)cc2)CC1)C(=O)N[C@@H](CCc1ccccc1)C(=O)NCc1ccccc1Cl`, the inhibition in series [2] is over 70%. The compound also showed a half-life at 2 µM in series [3] of 11.2 h. Also, the figures for the IC50 in series [4], in series [5] and in series [1] were 6.3 nM, 8.4 nM and 1.2 nM, respectively. The inhibition in vivo at 5 mg/kg in series [6] is over 50%.
With `CC(C)(C)CNC(=O)C[C@H](NC(=O)N1CCC(NC(=O)c2cnccn2)CC1)C(=O)N[C@@H](CCc1ccccc1)C(=O)NCc1ccc(F)cc1F`, the IC50 in series [1] turned out to be 10.8 nM.
In the case of `CC(C)(C)CNC(=O)C[C@H](NC(=O)N1CCC(C(=O)Nc2nccs2)CC1)C(=O)N[C@@H](CCc1ccccc1)C(=O)NCc1ccccc1Cl`, the inhibition result in series [2] and in series [7] was “Active” throughout. Also, the IC50 in series [4] turned out to be 7.2 nM; in series [5], 10.2 nM; in series [1] it was 0.9 nM.
Take `CC(C)(C)CNC(=O)C[C@H](NC(=O)N1CCC(C(=O)Nc2cnccn2)CC1)C(=O)N[C@@H](CCc1ccccc1)C(=O)NCc1ccc(F)cc1F`: the IC50 in series [1] stood at 6.6 nM.
Consider `CC(C)(C)CNC(=O)C[C@H](NC(=O)C1CCN(C(=O)c2cnccn2)CC1)C(=O)N[C@@H](CCc1ccccc1)C(=O)NCc1ccccc1Cl`, for which the figures for the IC50 in series [4], in series [5] and in series [1] were 11.8 nM, 15.9 nM and 2.4 nM, respectively.
Take `CC(C)(C)CNC(=O)C[C@H](NC(=O)c1ccc(F)cc1)C(=O)N[C@@H](CCc1ccccc1)C(=O)NCc1ccccc1Cl`: the half-life at 2 µM in series [3] stood at 5.61 h.
As to `CC(C)(C)CNC(=O)C[C@H](NC(=O)N1CCC(C(=O)Nc2ccon2)CC1)C(=O)N[C@@H](CCc1ccccc1)C(=O)NCc1ccccc1Cl`, the half-inhibitory concentration (IC50) in series [1] amounted to 7 nM.
For `CC(C)(C)CNC(=O)C[C@H](NC(=O)N1CCC(C(=O)Nc2ccccn2)CC1)C(=O)N[C@@H](CCc1ccccc1)C(=O)NCc1ccccc1Cl`, the IC50 in series [4] was found to be 4.3 nM; in series [5] it was 3.8 nM; in series [1], 1 nM.
On to `CC(C)(C)CNC(=O)C[C@H](NC(=O)N1CCC(C(=O)Nc2cnccn2)CC1)C(=O)N[C@@H](CCc1ccccc1)C(=O)NCc1ccc2c(c1)OCO2`, for which the IC50 in series [1] is 2.9 nM.
For the compound `CC(C)C[C@H](NC(=O)[C@H](CC(=O)NCC(C)(C)C)NC(=O)N1CCC(C(=O)Nc2cnccn2)CC1)C(=O)NCc1ccccc1Cl`, the IC50 in series [1] came out at 11.6 nM.
Consider `CC(C)(C)CNC(=O)C[C@H](NC(=O)N1CCC(C(=O)Nc2cnccn2)CC1)C(=O)N[C@@H](CCc1ccccc1)C(=O)NCc1ccccc1Cl`, for which, in series [2], the inhibition is over 70%. Also, the IC50 in series [4] came to 15.8 nM; in series [5] it was 17.1 nM; in series [1] it was 0.6 nM.
`CC(C)(C)CNC(=O)C[C@H](NC(=O)N1CCC(NC(=O)c2cnccn2)CC1)C(=O)N[C@@H](CCc1ccccc1)C(=O)NCc1ccccc1Cl`: the IC50 in series [4] was determined as 18.8 nM; in series [5], 20.3 nM; in series [1], 1.1 nM.
`CC(C)(C)CNC(=O)C[C@H](NC(=O)N1CCC(C(=O)Nc2ccc(C(F)(F)F)cc2)CC1)C(=O)N[C@@H](CCc1ccccc1)C(=O)NCc1ccccc1Cl`: in series [1], the IC50 was 192 nM.
As for `CC(C)(C)CNC(=O)C[C@H](NC(=O)N1CCC(C(=O)NCc2nccs2)CC1)C(=O)N[C@@H](CCc1ccccc1)C(=O)NCc1ccccc1Cl`, the inhibition entry in series [2] and in series [7] was “Active” in each case. Moreover, the IC50 in series [4] was found to be 22.5 nM; in series [5], 20.7 nM; in series [1], 1 nM.
On to `CC(C)(C)CNC(=O)C[C@H](NC(=O)N1CCC(C(=O)Nc2cccnc2)CC1)C(=O)N[C@@H](CCc1ccccc1)C(=O)NCc1ccccc1Cl`, for which the inhibition in series [2] was over 70%. The IC50 in series [4] was 20.7 nM; in series [5], 20.8 nM; in series [1] it was 0.7 nM.
For the compound `C[C@H](NC(=O)[C@H](CC(=O)NCC(C)(C)C)NC(=O)N1CCC(NC(=O)c2cnccn2)CC1)C(=O)NCc1ccccc1Cl`, the IC50 in series [1] was found to be 13.3 nM.
For the compound `CC(C)C[C@H](NC(=O)[C@H](CC(=O)NCC(C)(C)C)NC(=O)N1CCC(NC(=O)c2cnccn2)CC1)C(=O)NCc1ccccc1Cl`, the IC50 in series [1] was 21.8 nM.
On the same count and under the same terms, with `COc1ccc(NC(=O)C2CCN(C(=O)N[C@@H](CC(=O)NCC(C)(C)C)C(=O)N[C@@H](CCc3ccccc3)C(=O)NCc3ccccc3Cl)CC2)cc1` the figure was 25.7 nM.
In the case of `CC(C)(C)CNC(=O)C[C@H](NC(=O)N1CCC(C(=O)Nc2ccc(F)cc2)CC1)C(=O)N[C@@H](CCc1ccccc1)C(=O)NCc1ccccc1Cl`, the inhibition entry in series [2] and in series [7] was “Active” each time. Also, the IC50 in series [4] was 12.5 nM; in series [5], 13.9 nM; in series [1], 1.5 nM.
Take `CC(C)C[C@H](NC(=O)[C@H](CCc1ccccc1)NC(=O)CN1CCOCC1)C(=O)N[C@@H](Cc1ccccc1)C(=O)N[C@@H](CC(C)C)C(=O)[C@@]1(C)CO1` [CARFILZOMIB]: the inhibition entry in series [2], in series [7] and in series [6] was “Active” in each case. This compound also displayed an IC50 in series [4] of 1.5 nM.
`CC(C)(C)CNC(=O)C[C@H](NC(=O)C1CCN(C(=O)c2ccc(F)cc2)CC1)C(=O)N[C@@H](CCc1ccccc1)C(=O)NCc1ccccc1Cl`: the IC50 came out at 31.8 nM in series [4], 22.7 nM in series [5] and 2.6 nM in series [1].
With `CC(C)(C)CNC(=O)C[C@H](NC(=O)N1CCN(C(=O)c2ccc(F)cc2)CC1)C(=O)N[C@@H](CCc1ccccc1)C(=O)NCc1ccccc1Cl`, the IC50 in series [1] was determined as 3.8 nM.
On the same count and under the same terms, the same measure for `C[C@H](NC(=O)[C@H](CC(=O)NCC(C)(C)C)NC(=O)N1CCC(C(=O)Nc2cnccn2)CC1)C(=O)NCc1ccccc1Cl`: 19.7 nM; for `CC(C)(C)CNC(=O)C[C@H](NC(=O)N1CCC(C(=O)Nc2cnccn2)CC1)C(=O)N[C@@H](Cc1ccccc1)C(=O)NCc1ccccc1Cl`: 18 nM; for `CC(C)(C)CNC(=O)C[C@H](NC(=O)N1CCC(NC(=O)c2cnccn2)CC1)C(=O)N[C@@H](CCc1ccccc1)C(=O)NCc1ccc2c(c1)OCO2`: 10 nM.

The values are drawn from ChEMBL document CHEMBL4002597, “Exploration of novel piperazine or piperidine constructed non-covalent peptidyl derivatives as proteasome inhibitors” (Eur J Med Chem, 2017).
